KDM4C inh: blocks human GASC-1 (KDM4C) demethylase activity; Q9H3R0; GST-KDM4C 2-372, H3K9me3 peptide, LANCE TR-FRET; inhibition, % at 12.5 µM; 96,000 tested, 0.15% active; AID 720574;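 active = mean replicate inhibition above about 25%, with at least 55% of replicates also reaching it, limit read from the data, passing the limit was not always enough; inconclusive = only one of those two conditions met; inactive = neither condition met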
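System: N-terminal GST-fused human GASC-1 (KDM4C) fragment, residues 2-372 / Amount: 10 nM GST-KDM4C in enzyme reaction / Also added: H3K9me3 peptide with Fe(II)/2OG / Times: 30 min demethylation and 1 h detection at room temperature / Signal: LANCE TR-FRET / Read-out basis: Fall in 671/618 emission ratio as inhibition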
Pf Dd2 growth: blocks growth of Plasmodium falciparum Dd2 parasites | 94,000 tested, 2.3% active | activity change, % at 10 µM | AID 1159554 | P. falciparum Dd2 growth, SYBR Green, 72 h; stronger effect = lower value; in the data active = activity change below about -80%; inconclusive = no clear call, values can overlap the other calls
T cruzi growth-1: inhibitors of T. cruzi proliferation; inhibition, % at 8.34 µM; 77,000 tested, 5.9% active; T. cruzi beta-gal in NIH3T3, GalScreen luminescence, 90 h;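 active = mean inhibition above about 93%, with at least 55% of replicates each passing it, limit read from the data, passing the limit was not always enough; inconclusive = only one of those two conditions holds; inactive = neither condition holds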
IDH1 mut inh: IDH1 R132H (human) inhibition. AID 624101. 70,000 tested, 0.18% active. O75874. inhibition, % at 10 µM. IDH1 R132H reductase, diaphorase/resazurin fluorescence, 60 min; in the data active = inhibition above about 34%; inconclusive = no clear call, values can overlap the other calls; inactive = below about 11%;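 also: 0% = DMSO and 100% = no enzyme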
Target sequence (O75874 whole entry R132H): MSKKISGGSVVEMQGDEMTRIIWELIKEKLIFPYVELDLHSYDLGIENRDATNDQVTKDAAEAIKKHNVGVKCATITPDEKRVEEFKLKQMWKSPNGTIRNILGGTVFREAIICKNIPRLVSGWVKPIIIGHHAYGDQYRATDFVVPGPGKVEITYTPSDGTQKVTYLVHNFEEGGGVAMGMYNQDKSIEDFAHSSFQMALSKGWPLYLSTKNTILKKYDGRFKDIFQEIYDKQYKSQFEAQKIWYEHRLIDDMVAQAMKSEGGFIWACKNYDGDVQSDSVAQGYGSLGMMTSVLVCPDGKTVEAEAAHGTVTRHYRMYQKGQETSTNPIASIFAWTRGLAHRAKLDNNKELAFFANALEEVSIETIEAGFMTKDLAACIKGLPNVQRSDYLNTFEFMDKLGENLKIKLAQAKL
T cruzi growth-2: inhibitors of T. cruzi proliferation; T. cruzi beta-gal in NIH3T3, GalScreen luminescence, 90 h; inhibition, % at 8.35 µM; 5,600 tested, 72% active; shares compounds with T cruzi growth-1; AID 651739;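 active = mean replicate inhibition above about 95% and at least 55% of replicates individually reaching it, limit read from the data; inconclusive = only one of the two criteria is met; inactive = neither criterion is met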
T cruzi growth-3: Trypanosoma cruzi proliferation inhibition; shares compounds with T cruzi growth-1; T. cruzi beta-gal in NIH3T3, GalScreen luminescence, 90 h; inhibition, % at 2.09 µM; 5,600 tested, 21% active; AID 651740;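 active = mean inhibition above about 95%, with at least 55% of replicates also reaching it, limit read from the data; inconclusive = meets just one of the two conditions; inactive = meets neither condition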;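 also: plate controls were neutral control median for no effect and positive control median for full effect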
NIH3T3 tox: NIH/3T3 (mouse) viability loss | shares compounds with T cruzi growth-1 | NIH/3T3 viability, CellTiter-Glo ATP luminescence, 90 h | cytotoxicity (signal decrease), % at 8.35 µM | 5,600 tested, 14% active;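 active = mean signal decrease across replicates above about 35% based on untreated-well scatter, with enough replicates individually passing, limit read from the data; inconclusive = no rule stated though some were filed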;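 also: 0% = median of neutral control wells and 100% = median of positive control wells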
3T3 cytotox 2: cytotoxicity in mouse NIH/3T3 fibroblasts; inhibition, % at 24.9 µM; AID 651744; shares compounds with T cruzi growth-1; NIH/3T3 viability, CellTiter-Glo ATP luminescence, 90 h; 5,600 tested, 56% active;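 active = mean loss of cell viability signal at or above a set limit, and enough replicates individually reaching it; inconclusive = meets only the mean limit or only the replicate share; inactive = meets neither condition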;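 also: 0% = median of neutral control wells and 100% = median of positive control wells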
Numbers without * were called inactive; ? = inconclusive; / = not tested or not shown; ! = not confirmed by another sample. An excerpt weighted towards active compounds, which were near 5.8% of everything screened.

SMILES	KDM4C inh	Pf Dd2 growth	T cruzi growth-1	IDH1 mut inh	T cruzi growth-2	T cruzi growth-3	NIH3T3 tox	3T3 cytotox 2
COCC#Cc1ccc([C@@H]2[C@H](CO)N3CCCCN(S(=O)(=O)c4ccccc4C)C[C@@H]23)cc1	-1	-62	27	/	/	/	/	/
C[C@H](CO)N1C[C@H](C)[C@@H](CN(C)C(=O)Nc2ccc(C(F)(F)F)cc2)OCCCC[C@H](C)Oc2ccc(NS(=O)(=O)c3ccccc3)cc2C1=O	0	-29	?	/	114*	71	21	14
C[C@@H]1CN([C@@H](C)CO)S(=O)(=O)c2ccc(-c3ccccc3)cc2O[C@H]1CN(C)Cc1ccccc1	1	-66	84	3	/	/	/	/
O=S(=O)(c1ccccc1)N1CC[C@@H]2[C@H](CO)Nc3ccc(-c4ccccc4F)cc3[C@@H]21	-3	27	109*	/	90	97*	23	52*
C[C@@H]1CN([C@@H](C)CO)C(=O)Cc2cc(NS(=O)(=O)c3ccc(F)cc3)ccc2O[C@@H]1CN(C)Cc1ccccc1	1	-20	94	/	/	/	/	/
CCCN(C[C@H]1N[C@H](CO)[C@@H]1c1ccc(-c2cccnc2)cc1)C(C)=O	0	15	17	/	/	/	/	/
C[C@@H]1CN([C@@H](C)CO)C(=O)Cc2cc(NC(=O)Nc3cccc4ccccc34)ccc2O[C@@H]1CN(C)C(=O)Nc1cccc2ccccc12	4	-5	-3	/	/	/	/	/
Cc1cccc(S(=O)(=O)N2CC[C@@H]3[C@@H](CO)Nc4ccc(-c5ccccc5F)cc4[C@@H]32)c1	-1	17	1	/	/	/	/	/
C[C@@H]1CN([C@@H](C)CO)S(=O)(=O)c2ccc(C#CC3CCCCC3)cc2O[C@@H]1CN(C)Cc1cccnc1	1	-74	102*!	/	113*	87	51*	105*
C[C@H]1CN([C@@H](C)CO)C(=O)c2cccc(NC(=O)c3ccncc3)c2O[C@H]1CN(C)Cc1ccc2c(c1)OCO2	1	-2	97*	0	108*	86	3	?
COc1ccc(C#Cc2ccc([C@H]3[C@H]4CN(S(=O)(=O)c5ccccc5)CCCCN4[C@H]3CO)cc2)cc1	-1	-46	107*	/	111*	99*	3	52*
CCCC#Cc1ccc2c(c1)O[C@@H](CN(C)C(=O)c1cnccn1)[C@H](C)CN([C@H](C)CO)S2(=O)=O	9	-19	69	0	/	/	/	/
O=C(C[C@H]1CC[C@@H]2[C@H](COC[C@@H](O)CN2Cc2ccc(Oc3ccccc3)cc2)O1)N1CCN(c2ccccc2)CC1	1	-41	130*	/	89	70	17	91*
CCC(=O)N1CCC2(CC1)CN(S(C)(=O)=O)[C@H](CO)c1c2c2ccc(OC)cc2n1C	1	26	/	/	/	/	/	/
CO[C@@H]1CN(C)C(=O)c2ccc(NC(=O)c3nc4ccccc4s3)cc2OC[C@@H](C)N(Cc2ccncc2)C[C@@H]1C	0	-72	/	4	/	/	/	/
C[C@H](CO)N1C[C@H](C)[C@H](CN(C)Cc2cccc(C(F)(F)F)c2)Oc2ncc(/C=C/c3ccccc3)cc2C1=O	1	-51	116*	0	105*	112*	-19	80*
O=C(C[C@H]1C[C@@H]2c3cc(NC(=O)Nc4ccccc4)ccc3O[C@@H]2[C@H](CO)O1)NCc1cccc(F)c1	-3	-57	39	1	/	/	/	/
C[C@@H]1CN([C@H](C)CO)C(=O)c2cccc(NS(=O)(=O)c3ccccc3)c2O[C@@H]1CN(C)C(=O)Nc1ccc2c(c1)OCO2	0	-12	6	-8	/	/	/	/
C[C@H](CO)N1C[C@H](C)[C@@H](CN(C)Cc2ccc(-c3ccccc3)cc2)Oc2ccc(NC(=O)Nc3ccc(F)cc3)cc2C1=O	1	18	11	0	/	/	/	/
CCCC#Cc1ccc2c(c1)O[C@@H](CN(C)Cc1ccc3c(c1)OCO3)[C@@H](C)CN([C@@H](C)CO)S2(=O)=O	-1	-75	126*	-1	89	103*	29	105*

From PubChem
